# Results published in PMC11044719 (Journal of Enzyme Inhibition and Medicinal Chemistry, 2024).
# Key:
# FGFR4 kinase = FGFR4 kinase (Homo sapiens, UniProt P22455); experiment: biochemical; format: biochemical; details: for inhibition at 1 µM: read-out: % inhibition against FGFR4 kinase
# [1] = Metabolic stability assay in mouse liver microsomes; format: in vitro ADME; details: pH 7
# Outline: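 Human or mouse liver microsomes (0.5 mg/ml) were pre-incubated 5 min at 37 °C with 1 μM test compound in 0.1 M phosphate buffer, pH 7. NADPH regenerating system was added and the mix incubated 30 min at 37 °C. Acetonitrile with internal standard stopped the reaction. Parent compound was measured by LC-MS/MS, with % remaining at 30 min versus 0 min, in duplicate.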
# [2] = Metabolic stability assay in human liver microsomes; format: in vitro ADME; details: pH 7
# FGFR3 = FGFR3 (Homo sapiens, UniProt P22607); experiment: In vitro kinase assay; format: biochemical; details: read-out: % inhibition at 1 μM FGFR3
# Outline: (§1)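 Test compound at 0.1 and 1 μM against each FGFR isoform with ATP at its Km concentration; percent inhibition reported.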
# FGFR2 = FGFR2 (Homo sapiens, UniProt P21802); experiment: In vitro kinase assay; format: biochemical; details: read-out: % inhibition at 1 μM FGFR2
# Outline: as §1
# FGFR1 = FGFR1 (Homo sapiens, UniProt P11362); experiment: In vitro kinase assay; format: biochemical; details: read-out: % inhibition at 1 μM FGFR1
# Outline: as §1
# Sequence of FGFR4 kinase (P22455 22-802): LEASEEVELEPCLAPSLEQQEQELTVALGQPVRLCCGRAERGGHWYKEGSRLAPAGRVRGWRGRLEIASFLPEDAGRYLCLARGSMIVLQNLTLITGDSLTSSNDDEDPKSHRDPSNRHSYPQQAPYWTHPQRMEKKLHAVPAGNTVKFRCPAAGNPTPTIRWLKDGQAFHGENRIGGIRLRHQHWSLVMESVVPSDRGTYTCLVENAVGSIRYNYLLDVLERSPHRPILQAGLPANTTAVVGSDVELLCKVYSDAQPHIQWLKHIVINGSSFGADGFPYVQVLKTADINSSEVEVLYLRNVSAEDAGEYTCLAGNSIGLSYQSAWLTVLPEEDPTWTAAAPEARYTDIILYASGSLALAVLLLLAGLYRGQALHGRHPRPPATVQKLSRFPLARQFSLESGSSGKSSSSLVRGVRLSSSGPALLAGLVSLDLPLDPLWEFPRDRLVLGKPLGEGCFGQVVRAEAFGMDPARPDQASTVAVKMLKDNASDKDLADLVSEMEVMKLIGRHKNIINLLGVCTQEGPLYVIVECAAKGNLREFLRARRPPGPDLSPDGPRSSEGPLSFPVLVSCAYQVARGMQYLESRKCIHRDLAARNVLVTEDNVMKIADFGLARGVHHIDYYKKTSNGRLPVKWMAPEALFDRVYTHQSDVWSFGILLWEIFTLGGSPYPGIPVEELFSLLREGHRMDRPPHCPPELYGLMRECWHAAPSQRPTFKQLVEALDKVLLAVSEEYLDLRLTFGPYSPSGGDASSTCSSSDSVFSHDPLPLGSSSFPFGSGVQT
# Sequence of FGFR3 (P22607 23-806): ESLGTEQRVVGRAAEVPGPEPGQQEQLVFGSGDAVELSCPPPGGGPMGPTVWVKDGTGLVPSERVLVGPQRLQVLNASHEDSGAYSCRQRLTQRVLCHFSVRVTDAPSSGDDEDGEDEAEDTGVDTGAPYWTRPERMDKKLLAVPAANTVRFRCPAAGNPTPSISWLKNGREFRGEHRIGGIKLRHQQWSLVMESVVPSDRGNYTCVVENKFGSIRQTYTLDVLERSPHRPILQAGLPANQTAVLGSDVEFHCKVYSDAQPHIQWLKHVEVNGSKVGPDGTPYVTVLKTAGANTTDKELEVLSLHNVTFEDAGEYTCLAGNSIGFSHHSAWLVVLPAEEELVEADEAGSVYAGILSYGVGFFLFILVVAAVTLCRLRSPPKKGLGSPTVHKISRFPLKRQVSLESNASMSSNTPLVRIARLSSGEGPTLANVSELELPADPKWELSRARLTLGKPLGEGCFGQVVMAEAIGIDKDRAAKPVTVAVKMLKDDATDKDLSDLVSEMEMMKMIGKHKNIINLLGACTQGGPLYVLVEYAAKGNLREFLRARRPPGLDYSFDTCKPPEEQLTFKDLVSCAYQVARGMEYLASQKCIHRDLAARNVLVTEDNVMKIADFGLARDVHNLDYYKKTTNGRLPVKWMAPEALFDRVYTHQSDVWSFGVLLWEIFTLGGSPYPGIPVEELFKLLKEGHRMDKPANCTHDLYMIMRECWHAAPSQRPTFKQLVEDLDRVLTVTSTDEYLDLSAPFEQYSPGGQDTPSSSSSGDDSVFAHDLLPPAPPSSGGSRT
# Sequence of FGFR2 (P21802 22-821): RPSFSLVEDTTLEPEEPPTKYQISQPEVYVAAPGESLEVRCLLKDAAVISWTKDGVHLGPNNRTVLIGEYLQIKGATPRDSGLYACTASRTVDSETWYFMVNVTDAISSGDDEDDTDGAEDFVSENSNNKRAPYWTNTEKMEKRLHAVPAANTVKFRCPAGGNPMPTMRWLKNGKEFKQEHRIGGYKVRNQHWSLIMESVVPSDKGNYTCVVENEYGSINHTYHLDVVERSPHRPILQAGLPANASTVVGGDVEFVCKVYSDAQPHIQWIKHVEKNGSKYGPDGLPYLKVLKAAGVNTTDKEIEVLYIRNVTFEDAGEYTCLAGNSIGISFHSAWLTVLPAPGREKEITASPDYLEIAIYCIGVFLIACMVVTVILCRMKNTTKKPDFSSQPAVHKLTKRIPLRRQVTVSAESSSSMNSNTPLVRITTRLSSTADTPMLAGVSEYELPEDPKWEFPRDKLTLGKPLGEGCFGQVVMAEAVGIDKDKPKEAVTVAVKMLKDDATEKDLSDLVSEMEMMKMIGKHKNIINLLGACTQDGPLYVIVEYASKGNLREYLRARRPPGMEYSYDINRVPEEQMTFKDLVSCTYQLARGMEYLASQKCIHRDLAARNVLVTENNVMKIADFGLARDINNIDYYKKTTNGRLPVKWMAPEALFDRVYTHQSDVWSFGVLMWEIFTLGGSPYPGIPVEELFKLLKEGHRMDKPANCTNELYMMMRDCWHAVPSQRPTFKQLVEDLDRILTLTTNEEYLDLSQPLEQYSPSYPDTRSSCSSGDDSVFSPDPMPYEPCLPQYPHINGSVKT
# Sequence of FGFR1 (P11362 22-822): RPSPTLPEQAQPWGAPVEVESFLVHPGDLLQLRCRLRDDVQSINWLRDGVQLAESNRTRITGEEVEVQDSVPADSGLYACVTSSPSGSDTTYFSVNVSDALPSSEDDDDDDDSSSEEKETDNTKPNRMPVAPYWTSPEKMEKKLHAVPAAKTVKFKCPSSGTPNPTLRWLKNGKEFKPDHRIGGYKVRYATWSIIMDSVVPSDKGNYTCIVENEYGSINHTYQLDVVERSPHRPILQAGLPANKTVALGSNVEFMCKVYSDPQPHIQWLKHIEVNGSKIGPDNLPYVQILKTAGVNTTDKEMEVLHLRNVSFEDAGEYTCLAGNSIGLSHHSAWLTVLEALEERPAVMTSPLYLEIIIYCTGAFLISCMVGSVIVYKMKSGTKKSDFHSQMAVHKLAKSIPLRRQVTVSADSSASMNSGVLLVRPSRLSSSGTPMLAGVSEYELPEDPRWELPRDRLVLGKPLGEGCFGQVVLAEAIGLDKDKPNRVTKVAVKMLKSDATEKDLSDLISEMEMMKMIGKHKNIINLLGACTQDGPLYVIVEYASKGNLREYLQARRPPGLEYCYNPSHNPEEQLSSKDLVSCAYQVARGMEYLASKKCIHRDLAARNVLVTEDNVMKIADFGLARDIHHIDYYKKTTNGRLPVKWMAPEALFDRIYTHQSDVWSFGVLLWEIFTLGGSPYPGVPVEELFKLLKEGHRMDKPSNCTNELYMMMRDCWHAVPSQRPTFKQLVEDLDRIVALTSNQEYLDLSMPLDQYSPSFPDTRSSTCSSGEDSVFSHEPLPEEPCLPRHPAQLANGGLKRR
SMILES,inhibition at 1 µM (FGFR4 kinase),further results
"C=CC(=O)Nc1ccccc1C(=O)Nc1cccnn1 [2a, 2-Acrylamido-N-(pyridazin-3-yl)benzamide]",21%,–
"C=CC(=O)Nc1ccccc1C(=O)Nc1ccccn1 [2b, 2-Acrylamido-N-(pyridin-2-yl)benzamide]",9%,–
"C=CC(=O)Nc1ccccc1C(=O)Nc1cccnc1 [2c, 2-Acrylamido-N-(pyridin-3-yl)benzamide]",7%,–
"C=CC(=O)Nc1ccccc1C(=O)Nc1ncccn1 [2d, 2-Acrylamido-N-(pyrimidin-2-yl)benzamide]",6%,–
"C=CC(=O)Nc1ccccc1C(=O)Nc1ccncn1 [2e, 2-Acrylamido-N-(pyrimidin-4-yl)benzamide]",12%,–
"C=CC(=O)Nc1ccccc1C(=O)Nc1cnccn1 [2f, 2-Acrylamido-N-(pyrazin-2-yl)benzamide]",9%,–
"C=CC(=O)Nc1ccccc1C(=O)Nc1ccc(Cl)nn1 [2g, 2-Acrylamido-N-(6-chloropyridazin-3-yl)benzamide]",30%,–
"C#Cc1ccc(NC(=O)c2ccccc2NC(=O)C=C)cn1 [2h, 2-Acrylamido-N-(6-ethynylpyridin-3-yl)benzamide]",44%,–
"C#Cc1ccc(NC(=O)c2ccccc2NC(=O)C=C)nn1 [2i, 2-Acrylamido-N-(6-ethynylpyridazin-3-yl)benzamide]",49%,–
"C=CC(=O)Nc1ccccc1C(=O)Nc1cc(C)on1 [2j, 2-Acrylamido-N-(5-methylisoxazol-3-yl)benzamide]",5%,–
"C=CC(=O)Nc1ccccc1C(=O)Nc1n[nH]c2ccccc12 [2k, 2-Acrylamido-N-(1H-indazol-3-yl)benzamide]",4%,–
"C=CC(=O)Nc1ccccc1C(=O)Nc1ncnc2ccccc12 [2l, 2-Acrylamido-N-(quinazolin-4-yl)benzamide]",0%,–
"C=CC(=O)Nc1ccccc1C(=O)Nc1ccc(C#CCN(C)C)nn1 [4a, 2-Acrylamido-N-(6–(3-(dimethylamino)prop-1-yn-1-yl)pyridazin-3-yl)benzamide]",10%,–
"C=CC(=O)Nc1ccccc1C(=O)Nc1ccc(C#CCOC)nn1 [4b, 2-Acrylamido-N-(6–(3-methoxyprop-1-yn-1-yl)pyridazin-3-yl)benzamide]",47%,–
"C=CC(=O)Nc1ccccc1C(=O)Nc1ccc(C#Cc2ccc(OC)cc2)nn1 [4c, 2-Acrylamido-N-(6-((4-methoxyphenyl)ethynyl)pyridazin-3-yl)benzamide]",97%,"IC50 (FGFR4 kinase): 33 nM; fold more potent than staurosporin (IC50) (FGFR4 kinase): 5 fold; fold improvement of IC50 compared to that of other derivatives (FGFR4 kinase; FGFR4 IC50 compared with other derivatives of Table 3): ~10 fold; remaining at 0.5 h, 1 μM [1]: 25.2%; remaining at 0.5 h, 1 μM [2]: 7.5%; inhibition at 1 µM (FGFR3): 0%"
"C=CC(=O)Nc1ccccc1C(=O)Nc1ccc(C#Cc2cccc(OC)c2)nn1 [4d, 2-Acrylamido-N-(6-((3-methoxyphenyl)ethynyl)pyridazin-3-yl)benzamide]",86%,IC50 (FGFR4 kinase): 424 nM

SMILES,inhibition at 1 µM (FGFR4 kinase),further results
"C=CC(=O)Nc1ccccc1C(=O)Nc1ccc(C#Cc2ccccc2OC)nn1 [4e, 2-Acrylamido-N-(6-((2-methoxyphenyl)ethynyl)pyridazin-3-yl)benzamide]",42%,–
"C=CC(=O)Nc1ccccc1C(=O)Nc1ccc(C#Cc2cc(OC)cc(OC)c2)nn1 [4f, 2-Acrylamido-N-(6-((3,5-dimethoxyphenyl)ethynyl)pyridazin-3-yl)benzamide]",80%,–
"C=CC(=O)Nc1ccccc1C(=O)Nc1ccc(C#Cc2cccc(N(C)C)c2)nn1 [4g, 2-Acrylamido-N-(6-((3-(dimethylamino)phenyl)ethynyl)pyridazin-3-yl)benzamide]",59%,–
"C=CC(=O)Nc1ccccc1C(=O)Nc1ccc(C#Cc2ccc(N(C)C)cc2)nn1 [4h, 2-Acrylamido-N-(6-((4-(dimethylamino)phenyl)ethynyl)pyridazin-3-yl)benzamide]",92%,–
"C=CC(=O)Nc1ccccc1C(=O)Nc1ccc(C#Cc2ccccc2)nn1 [4i, 2-Acrylamido-N-(6-(phenylethynyl)pyridazin-3-yl)benzamide]",91%,IC50 (FGFR4 kinase): 235 nM
"C=CC(=O)Nc1ccccc1C(=O)Nc1ccc(C#Cc2cccnc2)nn1 [4j, 2-Acrylamido-N-(6-(pyridin-3-ylethynyl)pyridazin-3-yl)benzamide]",13%,–
"C=CC(=O)Nc1ccccc1C(=O)Nc1ccc(C#CC2CCCCC2)nn1 [4k, 2-Acrylamido-N-(6-(cyclohexylethynyl)pyridazin-3-yl)benzamide]",25%,–
"C=CC(=O)Nc1ccccc1C(=O)Nc1ccc(C#Cc2cccc3ccccc23)nn1 [4l, 2-Acrylamido-N-(6-(naphthalen-1-ylethynyl)pyridazin-3-yl)benzamide]",17%,–
"C=CC(=O)Nc1ccccc1C(=O)Nc1ccc(C#CCOc2cccc(OC)c2)nn1 [4m, 2-Acrylamido-N-(6–(3-(3-methoxyphenoxy)prop-1-yn-1-yl)pyridazin-3-yl)benzamide]",37%,–
"C=CC(=O)Nc1ccccc1C(=O)Nc1ccc(Oc2cccc(OC)c2)nn1 [4n, 2-Acrylamido-N-(6–(3-methoxyphenoxy)pyridazin-3-yl)benzamide]",7%,–
"C=CC(=O)Nc1ccccc1C(=O)Nc1ccc(-c2cccc(OC)c2)nn1 [4o, 2-Acrylamido-N-(6–(3-methoxyphenyl)pyridazin-3-yl)benzamide]",39%,–
"C=CC(=O)Nc1ccccc1C(=O)Nc1ccc(CCc2cccc(OC)c2)nn1 [4p, 2-Acrylamido-N-(6–(3-methoxyphenethyl)pyridazin-3-yl)benzamide]",26%,–
"C=CC(=O)Nc1ccccc1C(=O)Nc1ccc(CCc2cccc(N(C)C)c2)nn1 [4q, 2-Acrylamido-N-(6–(3-(dimethylamino)phenethyl)pyridazin-3-yl)benzamide]",13%,–
"C=CC(=O)Nc1ccccc1C(=O)Nc1ccc(C#Cc2ccc3c(c2)OCO3)nn1 [4s, 2-Acrylamido-N-(6–(2-(1,3-benzodioxol-5-yl)ethynyl)pyridazin-3-yl)benzamide]",92%,"IC50 (FGFR4 kinase): 319 nM; remaining at 0.5 h, 1 μM [1]: 53.9%; remaining at 0.5 h, 1 μM [2]: 62.1%"
"CCC(=O)Nc1ccccc1C(=O)Nc1ccc(C#Cc2ccc(OC)cc2)nn1 [4t, N-[6-[2–(4-methoxyphenyl)ethynyl]pyridazin-3-yl]-2-(propanoylamino)benzamide]",0%,–
"C=CC(=O)N[C@H]1CCOC[C@H]1Nc1ncc2cc(-c3c(Cl)c(OC)cc(OC)c3Cl)ccc2n1 [BLU554, fisogatinib, reference compound]",97%,inhibition at 1 µM (FGFR3): 10%; inhibition at 1 µM (FGFR2): 11%; inhibition at 1 µM (FGFR1): 29%
